Lmaj promast = Leishmania major promastigote growth inhibition, primary screen | Leishmania major promastigotes, resazurin fluorescence viability | inhibition, % at 10 µM | 9% of 200,000 active | AID 1063, 2008; in the data active = inhibition above about 50%;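 note: promastigotes grown with compound for 44 hours at 28 °C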
Dynein transport = inhibitors of GR-EGFP nuclear translocation, primary screen, dynein cargo transport inhibitor project, imaging, high-content, 3617.4 mouse cells. test concentration mostly 20 µM; stimulated with dexamethasone, 1 µM; hits give low values. z-score, hits read low. 0.47% of 220,000 active. AID 1381, 2008;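 active = plate z-score of nuclear minus cytoplasmic receptor signal below a set negative limit, without overly bright fluorescence or cell loss, cut at about -3.5 in these data, passing the limit was not always enough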;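 note: z-score of nuclear minus cytoplasmic ring GR-EGFP intensity difference per well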
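Buffer or medium: tetracycline-free induction medium containing charcoal-stripped FBS / Reagent: dexamethasone agonist, 1.0 µM final, for 30 min / Technique: automated 10x imaging of fixed Hoechst-stained cells / Times: induction 48 h, compound 1 h, agonist 30 min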
b-catenin transl = modulators of beta-catenin nuclear translocation, primary screen, imaging, HeLa cells, immunofluorescence, high-content. 0.3% of 190,000 active. nuclear translocation activity, % at 5 µM;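 active = nuclear translocation activity above 50% at 5 µM, with a well cell count of 50 or more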;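 note: per-cell ratio of nuclear to cytoplasmic median beta-catenin stain intensity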
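Assay system: human HeLa cells, native beta-catenin; doses: 5 µM primary, 0.02–20 µM confirmation; incubation: compound treatment 24 h, 37°C, 5% CO2; technique: fluorescence imaging of beta-catenin antibody stain plus DAPI; measure: % activation, nuclear-to-cytoplasmic median beta-catenin signal ratio per cell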
HSV augment = enhancers of HSV replication in host cells, fold increase, host cell viability. HSV replication augmentation in cells. maximum fold increase. 0.005% of 220,000 active. AID 1956, 2009; in the data active = maximum fold increase above about 1.5; tested in PC3 cells
MT stabilize HCS = microtubule stabilizers in HeLa cells, primary screen, imaging, high-content imaging; % tubulin-high responders, % at 10 µM; HeLa tubulin immunostaining HCS, 24 h; share of cells brighter than vehicle mean+2SD; 0.83% of 200,000 active;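 active = plate Z-score above 3 for both tubulin-high and condensed-nucleus cell shares, with cell loss under 80%, at 10 µM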;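 note: anti alpha tubulin signal scored within the nucleus-defined area of each cell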
A number is an active result; – = inactive; ? = inconclusive; · = no result given. This is a sample that favours compounds with a hit; in the whole collection about 8.9% have one here.

SMILES | Lmaj promast | Dynein transport | b-catenin transl | HSV augment | MT stabilize HCS
CC(=O)Nc1ccc(CN2CCN(C3CCCCC3)C(CCO)C2)cc1 (stereo not given) | – | – | – | – | –
CC(=O)Cc1nsc(NC(=O)c2ccc(-c3cccc(Cl)c3)o2)n1 | – | – | – | – | 13.7
O=C(Nc1ccc(S(=O)(=O)NCc2ccccc2)cc1)c1ccccc1[N+](=O)[O-] | – | – | – | – | –
CC(/C=N/NC(=O)c1cc(-c2ccc(C)s2)[nH]n1)=C\c1ccccc1 | – | – | – | – | 27.5
Cc1nn2c(COc3ccc(NC(=O)C(C)C)cc3)nnc2c2ccccc12 | – | – | – | – | –
Cn1c(CCNC(=O)c2ccc(Cl)c(Cl)c2)nnc1SCc1ccc(Cl)c(Cl)c1 | – | – | – | – | –
CCN(Cc1ccccc1)c1ccc(/C=N/NC(=O)c2cccc(S(=O)(=O)N3CCOCC3)c2)cc1 | 91.1 | – | · | – | –
CCOc1cc(N(CC)CC)ccc1/C=C(/C#N)c1nc2ccccc2[nH]1 | 80 | – | – | · | –
COc1ccc(C2c3ccc4ccccc4c3Oc3ncn(Cc4ccco4)c(=N)c32)cc1OC (stereo not given) | 58 | – | – | – | –
O=S(=O)(Nc1ccc(S(=O)(=O)Nc2ccccc2)cc1)c1ccccc1 | – | – | – | – | –
COCCNC(=O)c1cc(-c2ccccc2OC)on1 | – | – | – | – | 31
CC1=C(C(=O)OC2CCCCC2)C(c2cccnc2)n2nnnc2N1 (stereo not given) | – | – | – | – | –
Cc1ccccc1Oc1nc(-c2ccccn2)nc2ccccc12 | · | – | – | – | ·
Oc1ccccc1C(Nc1nccs1)c1ccc2cccnc2c1O (stereo not given) | · | – | – | – | ·
COc1ccc(-c2ccc(-c3nc4c(c(=O)[nH]c(=O)n4Cc4ccccc4)n3C)o2)c([N+](=O)[O-])c1 | 72.1 | – | · | – | –
Cc1ccccc1NS(=O)(=O)c1cc(C(=O)Nc2cccc(N(C)S(C)(=O)=O)c2)ccc1C | 97 | – | – | – | –
N#Cc1cn(CC(=O)NCCc2c[nH]c3ccccc23)c2ccccc12 | 87.5 | – | – | – | –
CN(C)CCN1C(=O)C(O)=C(C(=O)c2cc3ccccc3o2)C1c1cccc(Br)c1 (stereo not given) | – | – | – | – | –
COc1cc(/C=C/C(=O)OCC(=O)Nc2ccc(S(=O)(=O)N3CCCC3)cc2)ccc1O | – | – | – | – | –
CCOC(=O)C(C)Sc1nc(-c2cccs2)ccc1C#N (stereo not given) | – | – | – | – | 44
CCN(C(=O)COC(=O)c1cc(-c2ccccc2)nc2c1c(C)nn2-c1ccc(C)cc1)C1CCS(=O)(=O)C1 (stereo not given) | – | – | – | – | –
COC(=O)c1ccccc1NC(=S)N(Cc1ccc2c(c1)OCO2)Cc1cc2cc(OC)ccc2[nH]c1=O | 55.5 | – | – | – | –
O=C(c1ccc(N2CCCCC2)c([N+](=O)[O-])c1)N1CCOCC1 | – | – | – | – | –
COc1ccc2c(c1)C(=O)N(c1ccccc1OC)C(=O)C2 | – | – | · | · | –
Cc1cccc(CNc2ncc(-c3cccc([N+](=O)[O-])c3)n2C)c1 | – | – | – | – | –
SMILES | Lmaj promast | Dynein transport | b-catenin transl | HSV augment | MT stabilize HCS
Cc1ccc(S(=O)(=O)CCc2nnc(NC(=O)c3cnccn3)s2)cc1 | – | – | · | – | –
CN1CCN(CC/C=C2/c3ccccc3Sc3ccc(S(=O)(=O)N(C)C)cc32)CC1 | · | · | – | – | ·
CCCC(=O)Nc1ccc(C(=O)NNC(=S)NC(=O)c2cccs2)cc1 | 99 | – | · | – | –
OC1CCN(c2c3c(nc4cc(-c5cccc(F)c5)nn24)CCCC3)CC1 | – | – | – | – | –
CCCC(=O)Nc1ccc2nc(SCC(=O)Nc3ccc(N4CCOCC4)c(Cl)c3)sc2c1 | 99 | – | – | – | –
Cc1cc([N+](=O)[O-])c(C)cc1-c1ccc(/C=N/NC(=O)c2cccnc2)o1 | 100 | – | – | – | –
NNc1nc2c(F)cc(F)cc2s1 | 95 | – | – | – | –
COc1ccc(/C=C\C(=O)CC(O)(c2ccccc2)C(F)(F)F)cc1 (stereo not given) | 100 | – | · | – | –
O=C(O)CCC(=O)Nc1ccccc1C(=O)NCCc1ccccc1 | 56 | – | – | – | –
CC(C)c1nnc(NC(=O)C2CCCN2C(=O)Nc2ccccc2F)s1 (stereo not given) | – | – | – | – | –
CCOC(=O)c1cnc(-n2nc(C)cc2C)nc1N1CC(C)OC(C)C1 (stereo not given) | 67 | – | · | – | –
O=C(C1CCN(Cc2ccccc2)CC1)N1CCCC1 | – | – | – | · | –
CCOc1cc(C=O)ccc1OCC(=O)N1CCCC1 | – | – | – | – | –
COc1ccc(-c2c(=O)n(OCc3ccccn3)c3ccccc3[n+]2[O-])cc1OC | – | – | – | – | –
COC(=O)NC(=S)Nc1ccc(Oc2ccc(Cl)cc2Cl)c(Cl)c1 | – | – | – | – | 26
Cc1cc(Cl)c(S(=O)(=O)Nc2ccc3c(c2)OCCO3)cc1OCC(=O)NC1CCCCC1 | 99.1 | – | · | – | –
COC(=O)c1ccc(NN=Nc2ccc(C)cc2)cc1 | – | – | – | – | –
COc1cc2c(cc1Cl)/C(=C\CCN(C)C)c1ccccc1S2 | 100 | – | – | – | –
COc1ccc(S(=O)(=O)Nc2ccc(S(=O)(=O)Nc3ccc(F)cc3)cc2)cc1C | – | – | – | – | –
OC(CCCCN1CCCCC1)c1ccccc1 (stereo not given) | 53.8 | – | – | – | –
Cc1nn(C)c(C)c1C1C(C#N)=C(N)Oc2n[nH]c(C)c21 (stereo not given) | – | – | – | – | –
CCc1cc(C(=O)Nc2cc(S(=O)(=O)N(C)C)ccc2C)sc1C | 99 | – | – | – | –
O=C(C1CCN(S(=O)(=O)c2cccc3nsnc23)CC1)N1CCc2ccccc21 | 87 | – | · | – | –
O=C(CCN1CCOCC1)c1ccccc1 | 95.3 | – | · | – | –
O=C(CN1CCCC1)NC12CC3CC(CC(C3)C1)C2 | 50.7 | – | – | – | –
Cc1ccc(NC(=O)CCSCCC(=O)Nc2ccc(C)c(C)c2)cc1C | – | – | – | – | –
O=C(NC1CCCC1)C(c1ccncc1)N(Cc1ccco1)C(=O)c1ccc(-c2ccccc2)[nH]1 (stereo not given) | 94 | – | – | – | –
CCNc1nc(NCC)nc(SCCOC(=O)Nc2ccccc2)n1 | 77 | – | – | – | –
Cc1ccc(CNc2ccc3c(c2)OCO3)cc1 | 100 | – | – | ? | –
